Assay results from different studies.
Each line is one published result; the experiments were not run side by side.
Cell line: HEK293
Read-out: cell growth or viability

SMILES	technique	time	IC50
Cc1[nH]c(C)c(-c2ccc(C(=O)c3ccc(Cl)cc3)cc2)c(=O)c1Br	–	–	> 10 µM
Cc1c(C)c2c(O)cc(O)cc2oc1=O	MTT	36 h	> 20 µM
Cc1nc2ccccc2c(O)c1-c1ccc(Cl)cc1	–	–	> 10 µM
O=c1cc(CCl)c2cc(O)ccc2o1	MTT	36 h	> 20 µM
C[C@@H](O)C(=O)CCCCCCC(=O)Nc1ccccc1	XTT	–	35.6 µM
CC(=O)Oc1ccc2oc(=O)cc(CSC(C)=O)c2c1	MTT	36 h	> 20 µM
CCCCCCCCc1c(C)[nH]c(C)c(C#N)c1=O	–	–	> 10 µM
c1ccc2c(OCCCCCCN3CCCCCC3)cccc2c1	–	48 h	11.8 µM
COc1cccc2c1C(=O)c1c(O)c3c(c(O)c1C2=O)C[C@@](O)(C(=O)CO)C[C@@H]3O[C@H]1C[C@H](N)[C@H](O)[C@H](C)O1	MTT	24 h	> 40 µM
CC(=O)SCc1cc(=O)oc2ccc(O)cc12	MTT	36 h	> 20 µM
C[C@@H](O)C(=O)CCCCC[C@@H]1NC(=O)[C@H]2CCCN2C(=O)[C@H](Cc2ccccc2)NC(=O)C(C)(C)NC1=O	XTT	–	0.04 µM
O=C(c1cc(-c2cccs2)[nH]n1)N1CCN(S(=O)(=O)c2ccc(Cl)s2)CC1	–	–	> 10 µM
CC(=O)O[C@H](C)C(=O)CCCCC[C@@H]1NC(=O)[C@H]2CCCN2C(=O)[C@H](Cc2ccccc2)NC(=O)C(C)(C)NC1=O	XTT	–	0.006 µM
CCCc1ccc(OCCCCCN2CCCCCC2)cc1	–	48 h	33.3 µM
